Only some compounds are listed: those with a hit (about 2.1% of all), similar ones and a draw of the others.
b-catenin transl – alters nuclear translocation of beta-catenin in HeLa cells. immunofluorescence imaging. nuclear translocation activity, % at 5 µM. 190,000 compounds, 0.3% hits. AID 1665;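 active = nuclear translocation activity above 50% at 5 µM, with a well cell count of 50 or more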;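 also: per-cell ratio of nuclear to cytoplasmic median beta-catenin stain intensity; plate controls were DMSO negative control for no effect and GSK-3 inhibitor IX positive control for full effect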
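Test system: human HeLa cells, endogenous beta-catenin. Times: 24 h compound exposure, 37°C. Measured by: beta-catenin immunofluorescence imaging with DAPI.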
BaF3 tox – counter-screen for JAK2V617F inhibitors: parental Ba/F3 viability inhibitors | CellTiter-Glo ATP luminescence | inhibition, % at 5.6 µM | 220,000 compounds, 1.1% hits;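 active = inhibition above a per-campaign cutoff, the mean inhibition of all tested compounds plus 3 SD, cut at about 27% in these data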;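 also: 0% = DMSO wells and 100% = JAK Inhibitor I control wells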
MT stabilizer – stabilizes microtubules in HeLa cells; HeLa tubulin immunostaining HCS, 24 h; share of cells brighter than vehicle mean+2SD; % tubulin-high responders, % at 10 µM; 200,000 compounds, 0.83% hits;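 active = plate Z-score above 3 for both tubulin-high and condensed-nucleus cell shares, with cell loss under 80%, at 10 µM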;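 also: anti alpha tubulin signal scored within the nucleus-defined area of each cell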
IEC-6 cytotox – counter-screen for KLF5 inhibitors: cytotoxicity in IEC-6 cells; AID 1825; inhibition, % at 5 µM; 290,000 compounds, 0.78% hits; IEC-6 cytotoxicity, luminescence viability;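 also: 0% = plate median of test compound wells and 100% = cytotoxic reference compound wells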
Ba/F3 V617F tox – lowers viability of Ba/F3 cells expressing EpoR and JAK2V617F; ATP luminescence; inhibition, % at 5.6 µM; 220,000 compounds, 1.1% hits; AID 1446;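 active = inhibition above the campaign mean plus 3 SD over all tested compounds, cut at about 24% in these data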;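 also: cytokine-independent growth of Ba/F3 cells driven by EpoR plus mutant JAK2; 0% = DMSO-treated cells and 100% = JAK inhibitor I control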
KLF5 inh – inhibitors of KLF5 expression; inhibition, % at 5 µM; AID 1700; DLD-1 KLF5 promoter-luciferase reporter, luminescence; 290,000 compounds, 0.23% hits;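 active = inhibition above a per-plate limit of that plate's mean compound inhibition plus 3 SD, cut at about 60% in these data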;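 also: 0% = DMSO wells and 100% = LY294002 at 200 µM; higher means less KLF5 promoter-driven luciferase light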
IEC-6 cytotox cf – confirmation of cytotoxic compounds in rat IEC-6 intestinal epithelial cells | shares compounds with IEC-6 cytotox | IEC-6 rat intestinal epithelial viability, luminescence | inhibition, % at 5 µM | 1,900 compounds, 63% hits;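 also: 0% = vehicle and 100% = reference cytotoxic drug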
* marks the source's active call; other numbers are inactive results. Rule as the data show it, unless noted: active = inhibition above about 22%; inactive = the rest.

Results for COc1ccc(NS(=O)(=O)c2cc(OC)ccc2NC(=O)c2cc(C)oc2C)cc1 ?
b-catenin transl: 3; BaF3 tox: 66*; MT stabilizer: 38*; IEC-6 cytotox: 45*; Ba/F3 V617F tox: 62*; KLF5 inh: 33; IEC-6 cytotox cf: 30*

How did COc1ccccc1CC(=O)Nc1cccc(C)n1 do in these assays?
b-catenin transl: 1; BaF3 tox: 6; MT stabilizer: 2; IEC-6 cytotox: 4; Ba/F3 V617F tox: 0; KLF5 inh: -25

How did COC(=O)c1ccc(C(=O)OC)c(NC(=O)CSc2nc(-c3ccco3)cc(C(F)(F)F)n2)c1 do in these assays?
BaF3 tox: 2; MT stabilizer: 3; IEC-6 cytotox: -2; Ba/F3 V617F tox: -3; KLF5 inh: -10

How did COc1cccc(-n2c(-c3ccc4[nH]c(C)c(C)c4c3)n[nH]c2=S)c1 do in these assays?
b-catenin transl: 0; BaF3 tox: 6; MT stabilizer: 6; IEC-6 cytotox: 48*; Ba/F3 V617F tox: 4; KLF5 inh: -25; IEC-6 cytotox cf: 46*

How did O=C(Nc1ccccc1F)c1ccc(CNS(=O)(=O)c2cccc(C(F)(F)F)c2)cc1 do in these assays?
b-catenin transl: -4; BaF3 tox: 1; MT stabilizer: 3; IEC-6 cytotox: -1; Ba/F3 V617F tox: -1; KLF5 inh: 3

What do the screens show for `COC(=O)c1ccc(Nc2cc(C)nc3ccc(C)cc23)cc1`?
b-catenin transl: 62*; BaF3 tox: 3; IEC-6 cytotox: 26*; Ba/F3 V617F tox: 11; KLF5 inh: 35; IEC-6 cytotox cf: 27*

Results for Cc1cccc(NC2=C/C(=N/S(=O)(=O)c3cccs3)c3ccccc3C2=O)c1 ?
b-catenin transl: -2; BaF3 tox: 3; MT stabilizer: 38; IEC-6 cytotox: -3; Ba/F3 V617F tox: 3; KLF5 inh: -10

What do the screens show for `CN(c1ccccc1)S(=O)(=O)c1ccc(NC(=O)c2nc(S(C)(=O)=O)ncc2Cl)cc1`?
IEC-6 cytotox: 95*; KLF5 inh: 23; IEC-6 cytotox cf: 3

What do the screens show for `CCN1CCN(Cc2ccc(NC(=O)c3cc(NC(=O)N4CCNC4=O)cc(OC)c3)cc2C(F)(F)F)CC1`?
b-catenin transl: 0

What do the screens show for `COc1cccc(/C=N/Nc2snc(SC)c2C#N)c1`?
b-catenin transl: -1; BaF3 tox: 3; MT stabilizer: 6; IEC-6 cytotox: 44*; Ba/F3 V617F tox: 1; KLF5 inh: 17; IEC-6 cytotox cf: 37*

What do the screens show for `COc1ccc(-c2c(-c3ccc(O)cc3O)n[nH]c2C(F)(F)F)cc1`?
b-catenin transl: -2; BaF3 tox: 4; IEC-6 cytotox: -2; Ba/F3 V617F tox: -2; KLF5 inh: -20

What do the screens show for `O=C(c1ccc(Br)cc1)C(CN1CCOCC1)c1ccccc1` (centres undefined)?
IEC-6 cytotox: 26*; KLF5 inh: -32; IEC-6 cytotox cf: 8

How did COc1cc(/C=C/CN2CCN(CCC(C)C)C(CCO)C2)ccc1O (centres undefined) do in these assays?
b-catenin transl: 2; BaF3 tox: 0; MT stabilizer: 4; IEC-6 cytotox: 4; Ba/F3 V617F tox: -1; KLF5 inh: -6

What do the screens show for `CCOC(=O)C1=C(C)NC(SC)=C(C#N)C1CC(C)C` (centres undefined)?
b-catenin transl: 27; BaF3 tox: 81*; IEC-6 cytotox: 70*; Ba/F3 V617F tox: 85*; KLF5 inh: 52; IEC-6 cytotox cf: 56*

Results for CCOc1ccc(N(CC(=O)Nc2ccccc2OC)S(=O)(=O)c2ccccc2)cc1 ?
IEC-6 cytotox: 78*; KLF5 inh: 59; IEC-6 cytotox cf: 53*

What do the screens show for `CCCCCOc1ccc(Br)cc1/C(C)=N/NC1=NCCN1`?
b-catenin transl: 20; BaF3 tox: 73*; MT stabilizer: 8; IEC-6 cytotox: 83*; Ba/F3 V617F tox: 78*; KLF5 inh: 38; IEC-6 cytotox cf: 60*

What do the screens show for `Cn1c(=O)c2c(nc(NCC3CCCC(CN)C3)n2Cc2ccc(Cl)cc2Cl)n(C)c1=O` (centres undefined)?
IEC-6 cytotox: 60*; KLF5 inh: -40; IEC-6 cytotox cf: 39*

Results for Cc1[nH]c2ccccc2c1/C=N/Nc1nncn1N ?
b-catenin transl: 0; BaF3 tox: 4; MT stabilizer: 2; IEC-6 cytotox: 102*; Ba/F3 V617F tox: 7; KLF5 inh: -27; IEC-6 cytotox cf: -14

How did O=c1c2c(nc3cc(-c4ccc(F)cc4)[nH]n13)CCC2 do in these assays?
BaF3 tox: 4; MT stabilizer: 4; IEC-6 cytotox: -4; Ba/F3 V617F tox: -2; KLF5 inh: -71

How did O=C(NCc1cccnc1)c1ccc([N+](=O)[O-])o1 do in these assays?
b-catenin transl: 5; BaF3 tox: -6; MT stabilizer: 3; IEC-6 cytotox: 32*; Ba/F3 V617F tox: 1; KLF5 inh: -17; IEC-6 cytotox cf: 16

Assay outcomes from PubChem.
